Experiments:
Plasmodium falciparum [1] = assay: Antiplasmodial activity against erythrocyte form of chloroquine-sensitive Plasmodium falciparum D10 by parasite lactate dehydrogenase assay; type: functional, organism-based
Procedure, shortened: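 Asexual erythrocyte-stage cultures were maintained by a modified Trager–Jensen method. Samples were made as 20 mg/mL stocks in 100% DMSO and diluted in complete medium. The top test concentration was 100 µg/mL, with twofold serial dilution to 10 concentrations (lowest 0.2 µg/mL). Growth was read by parasite lactate dehydrogenase assay in triplicate on one occasion. IC50 came from full dose-response curves.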

[2] = Selectivity index, ratio of IC50 for CHO cells to IC50 for chloroquine-sensitive Plasmodium falciparum D10; type: toxicity, cell-based; conditions: hamster, read-out: Ratio IC50
Procedure, shortened: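 Computed as IC50 from the CHO MTT assay divided by IC50 from the D10 pLDH assay. Both IC50 values came from full dose-response curves, each run in triplicate on one occasion.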

Plasmodium falciparum [3] = assay: Antiplasmodial activity against erythrocyte form of chloroquine-resistant Plasmodium falciparum Dd2 by parasite lactate dehydrogenase assay; type: functional, organism-based
Procedure, shortened: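 Continuous culture of asexual erythrocyte stages (modified Trager–Jensen); growth read by parasite lactate dehydrogenase assay (modified Makler). Samples from 20 mg/mL DMSO stock, diluted in complete medium; full dose-response, twofold serial dilutions from 100 µg/mL to 0.2 µg/mL (10 concentrations); chloroquine reference. Triplicate on one occasion; IC50 from non-linear curve fitting.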

CHO = assay: Cytotoxicity against CHO cells by MTT assay; type: cell-based; conditions: Cricetulus griseus
Procedure, shortened: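 CHO cell growth and survival was read colorimetrically with MTT. Samples were diluted in complete medium on the day of testing as 10-fold serial dilutions to 6 concentrations (100 down to 0.001 µg/mL). Emetine served as reference. Tests were run in triplicate on one occasion. IC50 was obtained by non-linear dose-response curve fitting.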

Plasmodium falciparum [4] = assay: Resistance index, ratio of IC50 for chloroquine-resistant Plasmodium falciparum Dd2 to IC50 for chloroquine-sensitive Plasmodium falciparum D10; type: functional

Row | SMILES | IC50 (Plasmodium falciparum [1]) | selectivity ratio [2] | IC50 (Plasmodium falciparum [3]) | IC50 (CHO) | Ratio IC50 (Plasmodium falciparum [4])
1 | CCN(CC)CCC(C)COc1c(Cl)cc(Cl)c2ccc(C)nc12 (configuration not stated) | 3.95 µM | 57 | 0.68 µM | 224 µM | 0.17
2 | CCN(CC)CCC(C)COc1c(I)cc(Cl)c2cccnc12 (configuration not stated) | 13 µM | – | – | – | –
3 | CCN(CC)CCC(C)COc1c(I)cc(I)c2cccnc12 (configuration not stated) | 13.9 µM | – | – | – | –
4 | CCN(CC)CCCCOc1cccc2ncccc12 | 10.2 µM | – | – | – | –
5 | Clc1ccc(CNCCCCOc2ccc(Cl)c3cccnc23)cc1 | 9.99 µM | – | – | – | –
6 | Cc1ccc2c(Cl)cc(Cl)c(OCC(C)CCNCc3ccc(Cl)cc3)c2n1 (configuration not stated) | 2.44 µM | 2 | 0.26 µM | 4.11 µM | 0.11
7 | Clc1ccc(CNCCCCOc2ccc3ncccc3c2)cc1 | 7.29 µM | 29 | > 1 µM | 211 µM | –
8 | Clc1ccc(CNCCCCOc2cccc3ncccc23)cc1 | 7.01 µM | 34 | – | 237 µM | –
9 | CCN(CC)CCC(C)Cc1cc(Cl)c2cccnc2c1O (configuration not stated) | 1.01 µM | 5 | 0.15 µM | 4.8 µM | 0.15
10 | CC[C@H]1CN2CCc3cc(OC)c(OC)cc3[C@@H]2C[C@@H]1C[C@H]1NCCc2cc(OC)c(OC)cc21 [EMETINE] | – | – | – | 0.17 µM | –

Continued by falling IC50 (Plasmodium falciparum [1]), values first:

Row | IC50 (Plasmodium falciparum [1]) | SMILES | selectivity ratio [2] | IC50 (Plasmodium falciparum [3]) | IC50 (CHO) | Ratio IC50 (Plasmodium falciparum [4])
11 | 100 µM | CCN(CC)CCC(C)COc1cccc2cccnc12 (configuration not stated) | – | – | – | –
12 | 49.2 µM | CCN(CC)CCCCOc1cccc2cccnc12 | – | – | – | –
13 | 23.1 µM | CC(CCNCc1ccc(Cl)cc1)COc1cccc2ncccc12 (configuration not stated) | – | – | – | –
14 | 17.2 µM | CCN(CC)CCCCOc1ccc(Cl)c2cccnc12 | – | – | – | –
15 | 9.15 µM | CC(CCNCc1ccc(Cl)cc1)COc1c(I)cc(I)c2cccnc12 (configuration not stated) | – | – | – | –
16 | 9.02 µM | CCN(CC)CCCCOc1c(I)cc(Cl)c2cccnc12 | – | – | – | –
17 | 8.65 µM | CCN(CC)CCC(C)COc1c(Br)cc(Br)c2cccnc12 (configuration not stated) | – | – | – | –
18 | 8.08 µM | CCN(CC)CCC(C)COc1c(Cl)cc(Cl)c2cccnc12 (configuration not stated) | – | – | – | –
19 | 6.02 µM | CCN(CC)CCCCOc1ccc2ncccc2c1 | – | – | – | –
20 | 5.64 µM | CC(CCNCc1ccc(Cl)cc1)COc1cccc2cccnc12 (configuration not stated) | – | – | – | –

— ChEMBL document CHEMBL2311534, “Synthesis and antiplasmodial evaluation of novel (4-aminobutyloxy)quinolines” (Bioorg Med Chem Lett, 2013)
